Measured values: ChEMBL document CHEMBL1914423, “New imidazo[2,1-b]thiazole derivatives: synthesis, in vitro anticancer evaluation, and in silico studies” (Eur J Med Chem, 2011)

Legend:
M14 = test: Antiproliferative activity against human M14 cells after 48 hrs by MTT assay; assay type: functional, cell-based; details: M14, 48 h
SK-MEL-28 [1] = test: Antiproliferative activity against human SK-MEL-28 cells after 48 hrs by MTT assay; assay type: functional, cell-based; details: SK-MEL-28, 48 h
UACC-257 [2] = test: Antiproliferative activity against human UACC257 cells after 48 hrs by MTT assay; assay type: functional, cell-based; details: UACC-257, 48 h
CCRF-CEM = test: Anticancer activity against human CCRF-CEM cells after 48 hrs by SRB assay; assay type: functional
In short: (§1)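 NCI five-dose screen. Cells in RPMI 1640 with 5% FBS and 2 mM L-glutamine, seeded at 5000–40,000 cells/well according to doubling time, then pre-incubated 24 h at 37 °C in 5% CO2. Drugs dissolved in DMSO, five concentrations by 10-fold or 1/2-log dilution. Cells fixed with TCA, SRB-stained, A515 read. IC50 solved from [(Ti−Tz)/(C−Tz)]×100 = 50.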

HL-60(TB) = test: Anticancer activity against human HL-60(TB) cells after 48 hrs by SRB assay; assay type: functional; details: HL-60, 48 h
In short: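 NCI-60 five-dose screen. Cells grown in RPMI 1640 with 5% FBS and 2 mM L-glutamine, seeded at 5000–40,000 cells/well, and held 24 h at 37 °C and 5% CO₂ before drug. DMSO stocks were diluted into five concentrations (10-fold or ½-log steps). Settled suspension cells were fixed with cold TCA, SRB-stained, and read at 515 nm. […] was taken where [(Ti−Tz)/(C−Tz)]×100 = 50.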

RPMI-8226 = test: Anticancer activity against human RPMI8226 cells after 48 hrs by SRB assay; assay type: functional; details: RPMI-8226, 48 h
HOP-62 = test: Anticancer activity against human HOP62 cells after 48 hrs by SRB assay; assay type: functional; details: HOP-62, 48 h; in short: as §1
NCI-H226 = test: Anticancer activity against human NCI-H226 cells after 48 hrs by SRB assay; assay type: functional; details: NCI-H226, 48 h
NCI-H23 = test: Anticancer activity against human NCI-H23 cells after 48 hrs by SRB assay; assay type: functional; details: NCI-H23, 48 h
NCI-H460 = test: Anticancer activity against human NCI-H460 cells after 48 hrs by SRB assay; assay type: functional; details: NCI-H460, 48 h
HCT-15 = test: Anticancer activity against human HCT15 cells after 48 hrs by SRB assay; assay type: functional; details: HCT-15, 48 h; in short: as §1
HT-29 = test: Anticancer activity against human HT-29 cells after 48 hrs by SRB assay; assay type: functional; details: HT-29, 48 h; in short: as §1
SW-620 = test: Anticancer activity against human SW620 cells after 48 hrs by SRB assay; assay type: functional; details: SW-620, 48 h
In short: (§2)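 NCI-60 five-dose mode: cells in RPMI 1640 with 5% FBS and 2 mM glutamine, plated at 5000–40,000 cells/well, and preincubated 24 h, with time-zero plates TCA-fixed. Drug given at five concentrations (10-fold or ½-log serial dilutions). Cold TCA fixation 60 min at 4 °C, SRB stain, Tris solubilization, A515. IC50 taken where [(Ti−Tz)/(C−Tz)]×100 = 50.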

SF-268 = test: Anticancer activity against human SF268 cells after 48 hrs by SRB assay; assay type: functional; details: SF-268, 48 h
SF-539 = test: Anticancer activity against human SF539 cells after 48 hrs by SRB assay; assay type: functional; details: SF-539, 48 h
SNB-19 = test: Anticancer activity against human SNB19 cells after 48 hrs by SRB assay; assay type: functional; details: SNB-19, 48 h
LOX IMVI = test: Anticancer activity against human LOXIMVI cells after 48 hrs by SRB assay; assay type: functional; in short: as §1
Malme-3M = test: Anticancer activity against human MALME-3M cells after 48 hrs by SRB assay; assay type: functional; in short: as §1
SK-MEL-28 [3] = test: Anticancer activity against human SK-MEL-28 cells after 48 hrs by SRB assay; assay type: functional; details: SK-MEL-28, 48 h
SK-MEL-5 = test: Anticancer activity against human SK-MEL-5 cells after 48 hrs by SRB assay; assay type: functional; details: SK-MEL-5, 48 h
UACC-257 [4] = test: Anticancer activity against human UACC257 cells after 48 hrs by SRB assay; assay type: functional; details: UACC-257, 48 h; in short: as §2
IGROV-1 = test: Anticancer activity against human IGROV1 cells after 48 hrs by SRB assay; assay type: functional; details: IGROV-1, 48 h; in short: as §1
OVCAR-4 = test: Anticancer activity against human OVCAR4 cells after 48 hrs by SRB assay; assay type: functional; details: OVCAR-4, 48 h
OVCAR-5 = test: Anticancer activity against human OVCAR5 cells after 48 hrs by SRB assay; assay type: functional; details: OVCAR-5, 48 h
OVCAR-8 = test: Anticancer activity against human OVCAR8 cells after 48 hrs by SRB assay; assay type: functional; details: OVCAR-8, 48 h
NCI/ADR-RES = test: Anticancer activity against human NCI/ADR-RES cells after 48 hrs by SRB assay; assay type: functional
CAKI-1 = test: Anticancer activity against human Caki1 cells after 48 hrs by SRB assay; assay type: functional; details: CAKI-1, 48 h; in short: as §1
SN12C = test: Anticancer activity against human SN12C cells after 48 hrs by SRB assay; assay type: functional
UO-31 = test: Anticancer activity against human UO31 cells after 48 hrs by SRB assay; assay type: functional; details: UO-31, 48 h; in short: as §2
[5] = read-out: LC50 (the source's name)

Compound: O=C(NCCNc1nccc(-c2c(-c3cccc(O)c3)nc3sccn23)n1)c1ccccc1
- IC50 (M14): 0.434 µM
- IC50 (SK-MEL-28 [1]): 0.336 µM
- IC50 (UACC-257 [2]): 0.489 µM
- GI50 (CCRF-CEM): 3.38 µM
- TGI (CCRF-CEM): 34.1 µM
- CC50 (CCRF-CEM; [5]): > 100 µM
- GI50 (HL-60(TB)): 10.2 µM
- TGI (HL-60(TB)): 29.6 µM
- GI50 (RPMI-8226): 6.97 µM
- TGI (RPMI-8226): 25.3 µM
- GI50 (HOP-62): 23.5 µM
- TGI (HOP-62): 94.2 µM
- GI50 (NCI-H226): 7.95 µM
- TGI (NCI-H226): 45.3 µM
- GI50 (NCI-H23): 10 µM
- TGI (NCI-H23): 30.7 µM
- GI50 (NCI-H460): 10.4 µM
- TGI (NCI-H460): 27.5 µM
- GI50 (HCT-15): 18.8 µM
- TGI (HCT-15): 62.2 µM
- CC50 (HCT-15; [5]): > 100 µM
- GI50 (HT-29): 6.79 µM
- TGI (HT-29): 38.3 µM
- CC50 (HT-29; [5]): > 100 µM
- GI50 (SW-620): 18 µM
- TGI (SW-620): 79.4 µM
- CC50 (SW-620; [5]): > 100 µM
- GI50 (SF-268): 15.5 µM
- TGI (SF-268): 87 µM
- CC50 (SF-268; [5]): > 100 µM
- GI50 (SF-539): 11.3 µM
- TGI (SF-539): 36.8 µM
- CC50 (SF-539; [5]): > 100 µM
- GI50 (SNB-19): 29.4 µM
- TGI (SNB-19): > 100 µM
- CC50 (SNB-19; [5]): > 100 µM
- GI50 (LOX IMVI): 3.22 µM
- TGI (LOX IMVI): 17.8 µM
- CC50 (LOX IMVI; [5]): 80.2 µM
- GI50 (Malme-3M): 0.205 µM
- CC50 (Malme-3M; [5]): > 100 µM
- GI50 (SK-MEL-28 [3]): 0.336 µM
- TGI (SK-MEL-28 [3]): 99.1 µM
- CC50 (SK-MEL-28 [3]; [5]): > 100 µM
- GI50 (SK-MEL-5): 4.15 µM
- TGI (SK-MEL-5): 17.5 µM
- CC50 (SK-MEL-5; [5]): 43.4 µM
- GI50 (UACC-257 [4]): 0.489 µM
- TGI (UACC-257 [4]): 18.5 µM
- CC50 (UACC-257 [4]; [5]): > 100 µM
- GI50 (IGROV-1): 3.61 µM
- TGI (IGROV-1): 50.8 µM
- CC50 (IGROV-1; [5]): > 100 µM
- GI50 (OVCAR-4): 13.9 µM
- TGI (OVCAR-4): 84.6 µM
- CC50 (OVCAR-4; [5]): > 100 µM
- GI50 (OVCAR-5): 18.3 µM
- TGI (OVCAR-5): 61.8 µM
- CC50 (OVCAR-5; [5]): > 100 µM
- GI50 (OVCAR-8): 11.1 µM
- TGI (OVCAR-8): 78.8 µM
- CC50 (OVCAR-8; [5]): > 100 µM
- GI50 (NCI/ADR-RES): 34.8 µM
- TGI (NCI/ADR-RES): > 100 µM
- CC50 (NCI/ADR-RES; [5]): > 100 µM
- GI50 (CAKI-1): 5.92 µM
- TGI (CAKI-1): 29.6 µM
- CC50 (CAKI-1; [5]): > 100 µM
- GI50 (SN12C): 9.04 µM
- TGI (SN12C): 38.4 µM
- CC50 (SN12C; [5]): > 100 µM
- GI50 (UO-31): 12.2 µM
- TGI (UO-31): 88.7 µM
- CC50 (UO-31; [5]): > 100 µM
